# ABHD4 inh: ABHD4 (mouse) inhibition, primary FP screen; Q8VD66; purified mABHD4, FP-Rh probe fluorescence polarization; inhibition, % at 8.92 µM; 370,000 compounds, 0.54% hits;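 active = inhibition exceeding the mean over every tested compound plus 3 SD, cut at about 30% in these data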;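 also: 0% = plate median of compound wells and 100% = S159A mutant with DMSO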
#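 Test system: mABHD4 protein | Buffer or medium: HEPES pH 7.0 buffer, 150 mM NaCl, 0.01% Pluronic F-127 | Probe or stimulus: FP-Rh fluorescent activity-based probe, added after compound pre-incubation | Timing: Pre-incubation 45 min, probe exposure 60 min, at 25 °C | Technique: Fluorescence polarization, excitation 525 nm, emission 598 nm, BODIPY TMR filters | Repeats: Single well per compound (singlicate)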
# SIAE primary: blocks human sialic acid acetylesterase; inhibition, % at 9.66 µM; AID 1053197; 370,000 compounds, 0.69% hits; Q9HAT2; SIAE FP-Rh probe binding, fluorescence polarization;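 active = inhibition above a cutoff: mean of compounds within the control limits plus 3 SD of those, cut at about 17% in these data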;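 also: 0% = plate median of compound wells and 100% = probe without SIAE protein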
# TCR CD3 inh: blocks the human TCR-CD3 interaction; TAMRA-labeled TCR probe fluorescence, biochemical; inhibition, % at 9.4 µM; 360,000 compounds, 0.37% hits; AID 651800; in the data active = inhibition above about 19%;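 also: recombinant mutant TCR 2C K166C tagged with TAMRA read by polarization; 0% = receptor in buffer alone and 100% = receptor with positive control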
# DDE Tn7 FP inh: DD(E)-Tn7 binding inhibition, primary FP screen; P02675; FP displacement of FITC-Tn7 peptide from fibrin DD(E); 0% = median of compound wells per plate; inhibition, % at 8.3 µM; 370,000 compounds, 0.13% hits;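 active = inhibition above the mean of compounds falling within the control limits plus 3 SD of them, cut at about 14% in these data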;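 also: 0% = plate median of compound wells and 100% = 10 µM Aha-Tn7 peptide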
# Target sequence (P02675 whole entry, looked up): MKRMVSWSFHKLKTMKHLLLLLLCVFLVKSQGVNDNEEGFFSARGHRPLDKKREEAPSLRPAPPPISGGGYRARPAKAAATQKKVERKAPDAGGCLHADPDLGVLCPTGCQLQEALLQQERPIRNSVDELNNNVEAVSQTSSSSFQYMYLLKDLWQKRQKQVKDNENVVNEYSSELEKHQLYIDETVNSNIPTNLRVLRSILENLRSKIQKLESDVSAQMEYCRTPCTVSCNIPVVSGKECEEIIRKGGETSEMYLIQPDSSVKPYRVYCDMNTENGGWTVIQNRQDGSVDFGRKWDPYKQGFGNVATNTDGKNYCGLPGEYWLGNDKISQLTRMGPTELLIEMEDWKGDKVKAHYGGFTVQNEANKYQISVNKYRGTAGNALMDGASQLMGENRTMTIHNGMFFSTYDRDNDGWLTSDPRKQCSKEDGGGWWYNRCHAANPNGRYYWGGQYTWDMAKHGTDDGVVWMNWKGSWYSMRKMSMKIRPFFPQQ
#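 Measure: % inhibition scaled between sample-field median and high-control FP; Test system: human fibrin DD(E); Quantity: 2 µM final DD(E) protein; Doses: one dose, 8.3 µM nominal; Schedule: compound with protein 10 min, then 3 h after probe, room temperature; Detection: fluorescence polarization; Medium: Tris buffer with calcium and detergent, pH 7.8.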
# Tn6 DDE FP: disrupts Tn6 cyclic peptide binding to fibrin D-Dimer-E complex. AID 720509. 370,000 compounds, 0.21% hits. inhibition, % at 8.3 µM. P02675. Fibrin DD(E) TRITC-Tn6 fluorescence polarization displacement;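 active = inhibition above a per-campaign cutoff: mean of compounds within control limits plus 3 SD, cut at about 15% in these data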;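 also: 0% = median of all compound wells on the plate and 100% = blocking peptide control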
# HTRA1 inhibitor: blocks human HTRA1 serine peptidase; 340,000 compounds, 0.5% hits; recombinant HTRA1, FP-rhodamine activity-based probe, fluorescence polarization; AID 504803; inhibition, % at 5.96 µM; Q92743; in the data active = inhibition above about 36%;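 also: 0% = enzyme with DMSO and 100% = wells lacking enzyme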
# HTRA1 inh conf: confirmation of human HTRA1 inhibitors; AID 540248; shares compounds with HTRA1 inhibitor; recombinant HTRA1, FP-rhodamine activity-based probe, fluorescence polarization; inhibition, % at 5.96 µM; 1,600 compounds, 66% hits;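 active = mean inhibition over three repeats above a set limit taken from the earlier primary screen, cut at about 37% in these data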;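 also: 0% = HTRA1 with DMSO and 100% = wells lacking HTRA1; inhibitors block probe binding so polarization drops and inhibition rises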
# ABHD4 confirm: ABHD4 (mouse) inhibition, FP confirmation; shares compounds with ABHD4 inh; purified mABHD4, FP-Rh probe fluorescence polarization; inhibition, % at 8.92 µM; 1,800 compounds, 55% hits;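 active = mean inhibition across replicates above the hit cutoff set in the primary screen, cut at about 30% in these data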;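 also: 0% = wild-type ABHD4 with DMSO and 100% = catalytically dead S159A mutant with DMSO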
# An asterisk follows results filed as active; · = no result shown. The list is not random: actives were taken first. Their share in the collection is about 1.8%.
SMILES,ABHD4 inh,SIAE primary,TCR CD3 inh,DDE Tn7 FP inh,Tn6 DDE FP,HTRA1 inhibitor,HTRA1 inh conf,others
CCN(CC)c1ccc(N=Cc2c(O)n(Cc3ccco3)c(=O)[nH]c2=O)cc1,45*,17,10,-1,-11,42*,0,ABHD4 confirm=2
O=c1[nH]c2ccccc2n1C1CCN(C(c2cccc3ccccc23)c2nnnn2-c2ccc3c(c2)OCCO3)CC1 (centres undefined),-21,-15,0,-6,-3,·,·,
CCC(C)/C=C(C)/C=C/C1=CC2=C(Cl)C(=O)C(C)(OC(C)=O)C(=O)C2=CO1 (centres undefined),·,·,·,·,·,44*,68*,
O=[N+]([O-])c1cc(O)c(O)c([N+](=O)[O-])c1,74*,6,9,2,-4,35,·,ABHD4 confirm=50*
COc1ccc(-n2c(/C=C/c3ccc(O)c(O)c3)nc3ccccc3c2=O)cc1,21,12,10,4,-4,66*,63*,
c1ccc(Nc2ccc(Nc3ccccc3)cc2)cc1,26,10,4,-9,6,56*,43*,
CNc1ccc2oc(C[C@H]3O[C@@]4(CC[C@H]3C)O[C@H]([C@H](C)C(=O)c3ccc[nH]3)[C@H](C)C[C@H]4C)nc2c1C(=O)O,30*,11,0,-8,-2,35,·,ABHD4 confirm=19
Fc1cccc(CCNCc2ccccn2)c1,20,7,6,0,-5,-2,·,
CCCCCCCSc1cc(OC)c(CCN(C)C)cc1OC,32*,7,9,5,6,21,·,ABHD4 confirm=35*
COC(=O)C1=C(c2cccc(OCc3ccccc3)c2)C[C@@H]2CC[C@H]1N2C(=O)NCc1ccc(OC)cc1,-2,-9,1,6,-1,-35,·,
CC(=O)Nc1nnc(CCN(CCc2nnc(NC(C)=O)s2)[N+](=O)[O-])s1,4,-8,3,-4,-6,17,·,
CCCNC(=O)N1[C@H]2CC[C@@H]1C(C(=O)OC)=C(c1c(C)noc1C)C2,3,-4,2,2,-2,5,·,
O=C1NC(=O)C2(CCCc3ccc(N(CCCl)CCCl)cc32)N1 (centres undefined),-1,-1,1,-2,3,3,·,
CCOC(=O)c1c(C)[nH]c(C)c1C(=O)C(Cc1ccccc1)N(C)C (centres undefined),-1,15,4,10,-2,-1,·,
O=C(N/N=C/c1c(O)n(Cc2ccc(F)cc2)c(=O)[nH]c1=O)c1ccccc1,10,-3,11,-1,8,10,·,
O=C1NC(=O)N(c2ccccc2)C(=O)/C1=C/C=C/c1ccco1,2,-9,-3,-10,6,2,·,
COC(=O)C1=C(c2ccc(OCc3ccccc3)cc2)C[C@@H]2CC[C@H]1N2C(=O)NCc1ccc2c(c1)OCO2,51*,0,4,14,5,-24,·,ABHD4 confirm=33*
CC(C)(C)c1ccc(O)c(N=Cc2c(O)ccc3ccccc23)c1,24,12,11,4,-8,50*,63*,
CC1Oc2cc3c(-c4c(O)cc(O)c5c(O)c6c(cc45)OC(C)C(C)C6=O)c(O)cc(O)c3c(O)c2C(=O)C1C (centres undefined),·,·,·,·,·,66*,81*,
COc1cc2c(cc1OC)-c1c(OC)c(OC)cc3c1[C@H](C2)N(C)CC3,17,10,-3,-4,-1,15,·,
Cc1ccc(-n2c(=S)[nH]c3ccc(C)cc3c2=O)cc1,46*,-4,-6,0,0,-2,·,ABHD4 confirm=33*
COC(=O)C1=C(c2ccc(OCc3ccccc3)cc2)C[C@@H]2CC[C@H]1N2C(=O)NCc1ccc(C(C)(C)C)cc1,33*,-3,-1,3,-4,-32,·,ABHD4 confirm=50*
COc1ccc(OC)c(N2C(=O)NC(=O)/C(=C/c3ccc([N+](=O)[O-])s3)C2=O)c1,-40,0,-25,-5,-7,48*,43*,
Cc1ccc(C(=O)NC(O)C(Cl)(Cl)Cl)cc1 (centres undefined),-8,-2,-6,2,0,-3,·,
COc1cccc(CNC(=O)CCC(=O)N2C[C@H]3C[C@H](C2)c2cccc(=O)n2C3)c1OC,2,8,0,7,13,-3,·,
SMILES,ABHD4 inh,SIAE primary,TCR CD3 inh,DDE Tn7 FP inh,Tn6 DDE FP,HTRA1 inhibitor,HTRA1 inh conf,others
COC(=O)C1=C(c2ccc(OCc3ccccc3)cc2)C[C@@H]2CC[C@H]1N2C(=O)NCc1ccc(OC)cc1,41*,-9,-2,-4,-4,-40,·,ABHD4 confirm=43*
C=Cn1ccnc1P(=S)(c1nccn1C=C)c1nccn1C=C,5,1,5,-3,1,41*,43*,
Cc1cc(OC(=O)c2ccco2)c2c3c(c(=O)oc2c1)CCCC3,-3,-1,0,3,4,42*,33,
NC(Cc1ccc(N(CCCl)CCCl)cc1)C(=O)O (centres undefined),10,-2,·,9,6,·,·,
C/C(=N\Nc1ccccc1)c1c(O)n(Cc2ccccc2)c(=O)[nH]c1=O,-7,0,13,5,2,-8,·,
COCOC1CCC2C3CCC4=CC(=O)CCC4=C3C=CC12C (centres undefined),26,5,5,3,2,10,·,
Cc1ccccc1-n1c(O)c(/C=N/NC(=O)c2ccccc2O)c(=O)[nH]c1=S,7,-31,-22,-2,-4,1,·,
O=C(C[N+]12CCN(CC1)CC2)NCCc1ccc(Cl)cc1Cl,-1,-8,6,-3,-2,1,·,
COc1cccc2cc(-c3cc(=O)oc4ccc(OC(=O)N(C)C)cc34)oc12,3,-7,10,5,12,-10,·,
COc1cc(O)c(C(=O)O)c(-c2cc(O)c(O)cc2C)c1,37*,13,11,3,-4,21,·,ABHD4 confirm=33*
CC(C)=CCc1c(O)cc2c(c1O)C(=O)CC(c1ccc(O)cc1)O2 (centres undefined),-53,-18,3,-5,-8,-42,·,
CCCN1CCc2cccc3c2[C@H]1Cc1ccc(O)c(O)c1-3,·,·,·,·,·,77*,66*,

# High-throughput results: PubChem, The Scripps Research Institute Molecular Screening Center
